The source of these data is ChEMBL document CHEMBL1132997, “Bis(phenazine-1-carboxamides): structure-activity relationships for a new class of dual topoisomerase I/II-directed anticancer drugs” (J Med Chem, 2000).

In one assay the test system is SK-OV-3. The experiment in a line: 50% inhibition of cell growth against SKOV-3 cell line. Conditions: Homo sapiens. The class given is functional. In outline:
(§1)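 Tested in the NCI human tumour cell line panel. GI50 (nM) is the drug concentration inhibiting cell growth to 50% of controls. The panel mean ("Mid") is the average GI50 over the whole cell line panel.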

Assay [1] is described as follows: The average concentration resulting in inhibition of cell growth to 50% whole cell line panel. Type of assay: functional. Put shortly:
as §1

The subject of assay [2] is Lewis lung carcinoma cell line. The experiment in a line: Inhibitory activity against Murine Lewis lung carcinoma cells. The class given is functional, cell-based. The conditions noted are these: Mus musculus. In outline: (§2)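 Growth inhibition in microculture with drug present throughout. Seeding was 4.5 × 10³ P388, 10³ Lewis lung or 3.75 × 10³ wild-type Jurkat cells per well. Exposure was 3 days for P388 and 4 days for the others. IC50 (nM) is the drug concentration reducing cell number to 50% of control cultures. Each value averages at least two independent duplicate determinations; CV 15–22%.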

The next assay deals with HCT-116. Description: 50% inhibition of cell growth against HCT116 cell line. Type of assay: functional. The conditions noted are these: Homo sapiens. Put shortly:
as §1

Another assay has as its system HT-29. Description: 50% inhibition of cell growth against HT-29 cell line. The conditions noted are these: Homo sapiens. Type of assay: functional. In outline:
as §1

The test system of a further assay is CAKI-1. The experiment in a line: 50% inhibition of cell growth against CAK1 cell line. The class given is functional. Conditions: Homo sapiens. Put shortly:
as §1

The test system of another assay is NCI/ADR-RES. The experiment in a line: 50% inhibition of cell growth against NCI/ADRcell line. Type of assay: functional. The conditions noted are these: Homo sapiens. Put shortly:
as §1

The next assay deals with Jurkat. The experiment in a line: Inhibitory activity against wild-type human Jurkat leukemia cells. Type of assay: functional, cell-based. Put shortly:
as §2

The test system of a further assay is P388. Description: Inhibitory activity against Murine P388 leukemia cells. Type of assay: functional, cell-based. The conditions noted are these: Mus musculus. Put shortly:
as §2

The next assay relates to MCF7. Description: 50% inhibition of cell growth against MCF-7 cell line. The class given is functional. The conditions noted are these: Homo sapiens. In outline:
as §1

pIC50: −log10 of the molar value. A value given as a limit tells only on which side of the number the result lay.

One may read the GI50 as the concentration that inhibits growth by half. Broadly, the pIC50 is the IC50 on a negative log10 scale, so that one unit is a factor of ten. For `COc1cccc2nc3cccc(C(=O)NCCCN(C)CCCNC(=O)c4cccc5nc6cccc(OC)c6nc45)c3nc12`, the GI50 is 1560 nM in the assay on SK-OV-3; 575 nM in assay [1]; below 10 nM with HCT-116; 35 nM with HT-29; 1420 nM in the assay with CAKI-1; 21000 nM in the assay with NCI/ADR-RES. This compound returned a GI50 with MCF7 of 47 nM. Besides, the results for the negative logarithm of the IC50 (pIC50) (in assay [2]; in the assay with Jurkat; in the assay on P388) were 6.80, 6.91 and 6.09, respectively.
`COc1ccc2nc3c(C(=O)NCCCN(C)CCCNC(=O)c4cccc5nc6cc(OC)ccc6nc45)cccc3nc2c1`: the GI50 with SK-OV-3 turned out to be 9660 nM; in [1], 4170 nM; in the assay with HCT-116, 37 nM; with HT-29, 93 nM; with CAKI-1 it was 3020 nM; in the assay on NCI/ADR-RES it was 20000 nM. For the same compound, the GI50 in the assay with MCF7 worked out at 2000 nM. Besides, the negative-log IC50 (pIC50) was 7.19 in [2], 6.71 in the assay on Jurkat and 6.22 with P388.
